Results on 1 compound are retold here after ChEMBL document CHEMBL4118079, “Discovery of novel naphthoquinone derivatives as inhibitors of the tumor cell specific M2 isoform of pyruvate kinase” (Eur J Med Chem, 2017).

Data set [1] has as its system HCT-116. Kind of data set: Antiproliferative activity against human HCT116 cells assessed as cell viability at 0.156 uM after 48 hrs by MTS assay relative to control. Type of data set: functional. The settings on record: HCT-116, 48 h, read-out: Activity. In general terms: Tetrazolium dyes change colour on reduction, which living cells bring about.
For data set [2], the target named is T1, Pyruvate kinase PKM (Homo sapiens, UniProt P14618). Put plainly: Inhibition of recombinant human N-terminal His-tagged PKM1 expressed in Escherichia coli BL21 preincubated for 15 mins followed by PEP/NADH addition measured at 30 secs interval for 3 to 6 mins by fluorescent PK-LDH assay. The method in brief:
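Human PKM1 with an N-terminal His tag, expressed in E. coli BL21 and Ni-agarose purified. Activity measured by PK–LDH coupling, with pyruvate formation tracked as NADH depletion by fluorescence in kinetic mode. IC50.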
Target sequence in this assay (P14618 whole entry): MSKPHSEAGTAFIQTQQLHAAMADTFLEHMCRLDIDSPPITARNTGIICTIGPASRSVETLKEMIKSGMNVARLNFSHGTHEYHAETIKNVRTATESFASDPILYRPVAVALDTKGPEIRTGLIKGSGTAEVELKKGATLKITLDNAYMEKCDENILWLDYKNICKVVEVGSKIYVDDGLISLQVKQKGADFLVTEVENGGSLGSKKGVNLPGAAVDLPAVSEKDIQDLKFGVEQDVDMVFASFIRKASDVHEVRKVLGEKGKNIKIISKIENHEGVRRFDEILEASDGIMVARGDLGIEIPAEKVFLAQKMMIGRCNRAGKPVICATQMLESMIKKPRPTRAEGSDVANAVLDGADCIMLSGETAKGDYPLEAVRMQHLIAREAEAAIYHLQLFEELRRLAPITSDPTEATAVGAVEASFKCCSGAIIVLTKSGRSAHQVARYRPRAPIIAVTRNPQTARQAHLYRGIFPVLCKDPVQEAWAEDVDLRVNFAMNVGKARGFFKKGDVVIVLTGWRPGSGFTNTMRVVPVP

For data set [3], the system named is HCT-116. Kind of data set: Antiproliferative activity against human HCT116 cells after 48 hrs by MTS assay. It is filed as functional, cell-based. The settings on record: HCT-116, 48 h. In outline: (§1)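 Cells kept in RPMI 1640 with 9% FBS at 37°C, 5% CO2. 5000 cells/well seeded, left 12 h, then exposed to a range of compound concentrations or DMSO (negative control) for 48 h. MTS added, 3 h at 37°C, absorbance read at 490 nm. IC50 ± SD.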

In data set [4] the target is T1, Pyruvate kinase PKM. Kind of data set: Inhibition of recombinant human N-terminal His-tagged PKM2 expressed in Escherichia coli BL21 preincubated for 15 mins followed by PEP/NADH addition measured at 30 secs interval for 3 to 6 mins by fluorescent PK-LDH assay. The method in brief: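 Human PKM2 with an N-terminal His tag, expressed in E. coli BL21 and Ni-agarose purified. Enzyme and compound preincubated 15 min in 50 mM Tris–HCl pH 7.5, 10 mM KCl, 5 mM MgCl2. NADH fluorescence read kinetically every 30 s for 3–6 min. IC50.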
Target sequence in this assay (P14618 2-531 limits assumed): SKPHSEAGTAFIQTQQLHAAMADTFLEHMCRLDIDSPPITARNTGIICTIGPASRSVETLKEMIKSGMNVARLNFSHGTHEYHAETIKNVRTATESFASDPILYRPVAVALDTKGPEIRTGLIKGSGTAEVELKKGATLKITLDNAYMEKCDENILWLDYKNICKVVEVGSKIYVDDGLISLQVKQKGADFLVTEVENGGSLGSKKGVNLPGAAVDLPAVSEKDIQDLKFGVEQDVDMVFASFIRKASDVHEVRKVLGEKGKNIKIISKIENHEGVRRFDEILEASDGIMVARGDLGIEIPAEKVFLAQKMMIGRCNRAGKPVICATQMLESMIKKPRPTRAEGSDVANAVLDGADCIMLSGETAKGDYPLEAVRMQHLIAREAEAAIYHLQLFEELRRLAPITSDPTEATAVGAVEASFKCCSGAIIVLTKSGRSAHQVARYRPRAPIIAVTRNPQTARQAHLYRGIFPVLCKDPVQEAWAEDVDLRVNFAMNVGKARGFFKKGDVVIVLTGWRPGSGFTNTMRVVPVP

The test system of data set [5] is HCT-116. Put plainly: Antiproliferative activity against human HCT116 cells assessed as cell viability at 0.313 uM after 48 hrs by MTS assay relative to control. It is filed as functional. The settings on record: HCT-116, 48 h, read-out: Activity.
Data set [6] can be described thus: Selectivity index, ratio of IC50 for human BEAS2B cells to IC50 for human NCI-H1299 cells. It is filed as toxicity. Particulars: BEAS2B cells and NCI-H1299 cells, read-out: Ratio IC50.
Data set [7] deals with HeLa. Put plainly: Antiproliferative activity against human HeLa cells assessed as cell viability at 0.078 uM after 48 hrs by MTS assay relative to control. Type of data set: functional. Particulars: read-out: Activity.
Data set [8] deals with NCI-H1299. Kind of data set: Antiproliferative activity against human NCI-H1299 cells after 48 hrs by MTS assay. Type of data set: functional, cell-based. The settings on record: NCI-H1299, 48 h. The method in brief: as §1
Data set [9] has as its system HeLa. Kind of data set: Antiproliferative activity against human HeLa cells assessed as cell viability at 0.625 uM after 48 hrs by MTS assay relative to control. It is filed as functional. Particulars: read-out: Activity.
Data set [10] has as its system HCT-116. Put plainly: Antiproliferative activity against human HCT116 cells assessed as cell viability at 0.078 uM after 48 hrs by MTS assay relative to control. Type of data set: functional. The settings on record: HCT-116, 48 h, read-out: Activity.
The target in another data set is Pyruvate kinase PKLR (Homo sapiens, UniProt P30613). Put plainly: Inhibition of recombinant human N-terminal His-tagged PKL expressed in Escherichia coli preincubated for 15 mins followed by PEP/NADH addition measured at 30 secs interval for 3 to 6 mins by fluorescent PK-LDH assay.
Pyruvate kinase PKLR, sequence (P30613 whole entry): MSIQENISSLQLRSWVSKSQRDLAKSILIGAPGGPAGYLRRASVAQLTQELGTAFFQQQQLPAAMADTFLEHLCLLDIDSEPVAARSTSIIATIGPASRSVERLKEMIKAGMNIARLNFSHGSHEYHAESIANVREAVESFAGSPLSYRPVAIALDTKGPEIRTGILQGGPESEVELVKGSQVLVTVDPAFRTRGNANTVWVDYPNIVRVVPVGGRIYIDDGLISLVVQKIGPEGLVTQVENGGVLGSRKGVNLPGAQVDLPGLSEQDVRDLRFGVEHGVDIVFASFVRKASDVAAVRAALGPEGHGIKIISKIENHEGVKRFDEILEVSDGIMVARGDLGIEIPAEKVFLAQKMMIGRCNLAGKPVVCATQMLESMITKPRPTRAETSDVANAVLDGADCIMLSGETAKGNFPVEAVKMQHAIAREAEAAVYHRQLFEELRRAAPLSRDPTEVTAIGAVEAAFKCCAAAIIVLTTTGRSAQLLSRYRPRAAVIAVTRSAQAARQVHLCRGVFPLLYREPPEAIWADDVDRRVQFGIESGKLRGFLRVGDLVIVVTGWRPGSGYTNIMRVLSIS
For data set [11], the system named is HeLa. Kind of data set: Antiproliferative activity against human HeLa cells assessed as cell viability at 0.156 uM after 48 hrs by MTS assay relative to control. It is filed as functional. Particulars: read-out: Activity.
The test system of data set [12] is HCT-116. Put plainly: Antiproliferative activity against human HCT116 cells assessed as cell viability at 0.625 uM after 48 hrs by MTS assay relative to control. Type of data set: functional. The settings on record: HCT-116, 48 h, read-out: Activity.
Data set [13] relates to NCI-H1299. Put plainly: Antiproliferative activity against human NCI-H1299 cells after 48 hrs in presence of PKM2 activator FBP by MTS assay. Type of data set: functional, cell-based. The settings on record: NCI-H1299, 48 h. In outline: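 H1299 cells in RPMI 1640 with 9% FBS at 37°C, 5% CO2. 5000 cells/well, 12 h attachment, then 48 h treatment at graded concentrations with FBP (100 µM) added. MTS read-out (3 h, 37°C, A490). IC50 ± SD.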

The subject of data set [14] is HeLa. Kind of data set: Antiproliferative activity against human HeLa cells after 48 hrs by MTS assay. Type of data set: functional, cell-based. In outline:
as §1

Data set [15] relates to HeLa. Kind of data set: Antiproliferative activity against human HeLa cells assessed as cell viability at 0.313 uM after 48 hrs by MTS assay relative to control. It is filed as functional. Particulars: read-out: Activity.
Data set [16] is filed under the species Homo sapiens. Kind of data set: Selectivity ratio of IC50 for recombinant human N-terminal His-tagged PKL expressed in Escherichia coli to IC50 for recombinant human N-terminal His-tagged PKM2 expressed in Escherichia coli BL21.
For data set [17], the species on record is Homo sapiens. Kind of data set: Selectivity ratio of IC50 for recombinant human N-terminal His-tagged PKM1 expressed in Escherichia coli BL21 to IC50 for recombinant human N-terminal His-tagged PKM2 expressed in Escherichia coli BL21.
The next data set relates to BEAS-2B. Kind of data set: Cytotoxicity against human BEAS2B cells assessed as reduction in cell viability after 48 hrs by MTS assay. Type of data set: cell-based. The method in brief: as §1

pIC50: −log10 of the molar value.

As for `CC1=C(CSC(=S)N2CCCCC2)C(=O)c2ccccc2C1=O`, the figures for the viability at 0.156 µM in the data set with HCT-116 [1] and with HeLa [11] were 62.3% and 95.8%, respectively. Also, the pIC50 – broadly, −log10 of the IC50, conventionally taken in molar units – at Pyruvate kinase PKM [2] is 4.78; in the data set on HCT-116 [3], 6.74; in the data set with NCI-H1299 [8], 5.81; at Pyruvate kinase PKLR, 5.09; in the data set with NCI-H1299 [13], 5.70; with HeLa [14], 6.54. Also, the negative logarithm of the IC50 (pIC50) in the data set on BEAS-2B is 4.73. The inhibition result on Pyruvate kinase PKM [4] was “Dose-dependent effect”. Further, the values for the viability at 0.313 µM in the data set with HCT-116 [5] and in the data set on HeLa [15] were 20.7% and 21.1%, respectively. For the same compound, in data set [6], the selectivity ratio stood at 11.8. Also, the viability at 0.078 µM was found to be 99% with HeLa [7] and 92.5% in the data set with HCT-116 [10]. Also, the figures for the viability at 0.625 µM in the data set with HeLa [9] and in the data set on HCT-116 [12] were 4.8% and 6.9%, respectively. Moreover, the Ratio IC50 in the data set filed under Homo sapiens [16] turned out to be 2.8; in the data set listed under Homo sapiens [17], 5.7.
